Sampled rows, rich in hits. Any-hit rate of the full collection: about 3%.
UCH37 inh – blocks the human deubiquitinase UCH37 | 0.33% of 330,000 active | Q9Y5K5 | purified proteasome/UCH37, Ub-AMC cleavage fluorescence | AID 588478 | inhibition, % (concentration not given with the values);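 active = mean inhibition over replicate wells above about 20%, limit read from the data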
Target sequence (Q9Y5K5 whole entry, looked up): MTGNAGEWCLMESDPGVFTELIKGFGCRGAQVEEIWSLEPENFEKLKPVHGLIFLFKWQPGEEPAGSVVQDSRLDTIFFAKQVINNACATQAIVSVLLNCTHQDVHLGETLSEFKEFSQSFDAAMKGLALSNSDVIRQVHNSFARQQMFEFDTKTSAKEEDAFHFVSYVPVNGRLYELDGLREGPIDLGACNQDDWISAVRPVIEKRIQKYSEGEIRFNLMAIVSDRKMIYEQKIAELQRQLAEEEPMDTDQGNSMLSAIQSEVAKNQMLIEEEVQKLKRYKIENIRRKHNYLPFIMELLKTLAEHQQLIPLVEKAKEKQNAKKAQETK
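Material: Human UCH37 enzyme supplied as purified proteasome complex | Schedule: 30 min preincubation with enzyme, 25 min cleavage at room temperature | Detection: AMC fluorescence 355/460 nm | Measure: % inhibition of Ub-AMC cleavage fluorescence | Controls: Wells without proteasome as full block, compound-free enzyme plus substrate as uninhibited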
MEKK2 mut-MEK5 – signal of MEK5 binding to mutant human MEKK2 PB1 domain | bead flow cytometry, Alexa488-MEK5 binding to MEKK2 mutant | percent response, % at 10 µM | 0.35% of 290,000 active; in the data active = percent response above about 24%, passing the limit was not always enough
MEKK3 PB1 HTS – modulators (inhibitors or enhancers) of MEK5 binding to human MEKK3 PB1 domain. binding response (% of control), % at 10 µM. AID 1529. bead-based flow cytometry, Alexa488-MEK5 binding to MEKK3; actives lie on both sides; 0 = blocked by unlabeled MEK5, 100 = vehicle. 1.4% of 290,000 active. Q99759;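 active = binding response more than 3 SD above or below the average of its plate-row segment, actives on both sides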;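 note: Alexa488 bead fluorescence after subtracting the streptavidin-only scavenger bead signal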
Apaf1 inhib – inhibitors of human Apaf-1 apoptosome; reconstituted apoptosome caspase-3 activity, DEVD-Rh110 fluorescence; inhibition, % at 20 µM; 0.71% of 330,000 active; active = inhibition of at least 40% at 20 µM
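System: Apoptosome proteins | Medium: Hepes pH 7.5 with detergent and BSA | Also added: Cytochrome c trigger plus (Z-DEVD)2-Rh110 caspase-3 substrate | Incubation: 30 min compound preincubation, 50 min activation, room temperature | Detection: Rhodamine 110 fluorescence at Ex 480/Em 540 nm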
UBC13 inh – human UBC13 polyubiquitination inhibition; P61088; UBC13 polyubiquitin chain formation, TR-FRET; inhibition, % at 20 µM; 0.47% of 330,000 active; AID 485273; in the data active = inhibition above about 45%, passing the limit was not always enough
Target sequence (P61088 whole entry, looked up): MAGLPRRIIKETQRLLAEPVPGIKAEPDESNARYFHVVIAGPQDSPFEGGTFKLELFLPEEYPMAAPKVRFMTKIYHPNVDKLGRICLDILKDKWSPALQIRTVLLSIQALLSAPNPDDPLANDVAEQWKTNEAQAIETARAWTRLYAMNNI
MEKK2wt PB1 HTS – raises or lowers MEK5 binding to wildtype human MEKK2 PB1 domain; Q9Y2U5; bead flow cytometry, Alexa488-MEK5 binding to MEKK2 WT; actives lie on both sides; binding response (% of control), % at 10 µM; 1.1% of 290,000 active; in the data active = binding response below about 67% or above about 130%
UCH37 confirm – confirmation of human UCH37 deubiquitinating enzyme inhibitors | Proteasome-bound UCH37, Ub-AMC cleavage fluorescence | 27% of 480 active | inhibition, % at 20 µM | shares compounds with UCH37 inh;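 active = average inhibition over replicates above about 50%, so the earlier screening hit is confirmed, limit read from the data; inactive = the rest, counted as false positives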;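 note: based on cleavage rate fitted by regression over a 30 min kinetic read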
Of the large screens only hits and unclear results are named; the others gave an inactive call (follow-up assays come after a bar, where shown); [ ] = remark or other dose.

Cc1ccc(N(C(=O)c2cc3ccccc3oc2=O)C2C=CS(=O)(=O)C2)cc1 (stereo not given)	none
CC(C)CC(=O)NCC(C)NC(=O)CC(C)C (stereo not given)	none
COc1ccc(CN2C(=O)/C(=C/c3ccc(-c4ccc(Cl)c(C(=O)O)c4)o3)SC2=S)cc1	none (no result: UCH37 inh, Apaf1 inhib, UBC13 inh)
Cn1cnc([N+](=O)[O-])c1Nc1ccc(O)cc1	UCH37 inh 52 | UCH37 confirm inactive
O=C(CCN1C(=O)/C(=C/c2cccs2)SC1=S)Nc1ccc(C(=O)O)c(O)c1	UCH37 inh 26 | UCH37 confirm inactive
COc1ccc(Cl)cc1N1C(=O)C2CCCN2C1c1sccc1C (stereo not given)	none
CCOC(=O)c1cccc(-n2c(C)nc3ccccc3c2=O)c1	none
CCOc1cccc(C=NNC(=S)Nc2ccccc2[N+](=O)[O-])c1O	UCH37 inh 49 (no result: MEKK2 mut-MEK5, MEKK3 PB1 HTS, Apaf1 inhib, UBC13 inh, MEKK2wt PB1 HTS) | UCH37 confirm inactive
CN(CC(=O)Nc1ccc(Cl)c(C(F)(F)F)c1)C(=O)c1ccc2c(c1)OCCO2	none (no result: MEKK2 mut-MEK5, MEKK3 PB1 HTS, MEKK2wt PB1 HTS)
CC1=NN(c2ccccc2)C(=O)/C1=C/C=C/C=C/N(C)C	UCH37 inh 32 | UCH37 confirm inactive
CC1=C(C(=O)OCC(C)C)C(c2ccc(Br)s2)NC(=O)N1 (stereo not given)	none
CC(=O)N(CN1C(=O)c2ccccc2C1=O)c1cccc(C)c1	none
OC[C@H](O)[C@H](O)[C@@H](O)[C@@H](O)[C@@H]1SC(c2ccccc2)=NN1c1ccccc1	none
CN(C)/C=C1/NC(=S)NC1=O	UCH37 inh 27 | UCH37 confirm inactive
COc1cc(Cl)c(NC2=CC(=O)C(=O)c3ccccc32)c(OC)c1	UCH37 inh 54, Apaf1 inhib 92 (no result: MEKK2 mut-MEK5, MEKK3 PB1 HTS, MEKK2wt PB1 HTS) | UCH37 confirm inactive
O=C(O)CCCN1C(=O)/C(=C\c2ccc(-c3nc4ccccc4s3)o2)SC1=S	UCH37 inh 39, MEKK2wt PB1 HTS 41[inhibitor] | UCH37 confirm inactive
Clc1ccc2c(N/N=C/c3cccc(Br)c3)ccnc2c1	none (no result: UCH37 inh, Apaf1 inhib, UBC13 inh)
O=C(c1cccs1)N1CCN(S(=O)(=O)N2CCOCC2)CC1	UCH37 inh 36 | UCH37 confirm inactive
COc1cccc(C2C3=C(CCCC3=O)Nc3[nH]n(-c4ccccc4)c(=O)c32)c1 (stereo not given)	none
O=C(O)CC1S/C(=N/N=C/C=C/c2ccccc2)NC1=O (stereo not given)	UCH37 inh 25 | UCH37 confirm inactive
O=C(O)CCCc1ccc2ccc3cccc4ccc1c2c34	none
COc1cc(NCc2ccccc2O)c2ncccc2c1	none
O=C(NC(=S)Nc1ccc(Oc2ccc(Cl)cc2)cc1)c1ccccc1	UCH37 inh 47 | UCH37 confirm inactive
CNC(=O)OCc1cccc(COC(=O)NC)n1	UCH37 inh 35 | UCH37 confirm inactive
CC1CC(C)(C)CC2(C1)NC(=O)N(CC(=O)Nc1c(F)cccc1F)C2=O (stereo not given)	none (no result: MEKK2 mut-MEK5, MEKK3 PB1 HTS, MEKK2wt PB1 HTS)
Cc1cc(C)c2sc(NNC(=O)c3ccc(S(=O)(=O)N4CCc5ccccc5C4)cc3)nc2c1	none
C#CCOCCOCCOCCNc1nc(N2CCN(C(=O)C(Cc3cc4ccccc4[nH]3)n3cc(C(N)Cc4ccc(O)cc4)nn3)CC2)nc(N2CCN(C(=O)C(CCC(=O)O)n3cc(C(N)C(C)CC)nn3)CC2)n1 (stereo not given)	none (no result: MEKK2 mut-MEK5, MEKK3 PB1 HTS, MEKK2wt PB1 HTS)
Cc1nc2ccc(S(=O)(=O)N(C)CC(=O)N3CCc4ccccc4C3)cc2s1	none
O=C1CSC(c2ccccn2)N1c1ccc2ccccc2c1 (stereo not given)	none
Nn1c(SCc2ccc([N+](=O)[O-])cc2)nc2ccccc2c1=O	none
COC(=O)/C(N=Nc1cccc(C(F)(F)F)c1)=C(\C)O	UCH37 inh 43 | UCH37 confirm inactive
CCCCNC(=O)c1onc(CSc2ccc(Cl)cc2)c1C(=O)NCCCC	UCH37 inh 36 | UCH37 confirm inactive
Cc1[nH]n(-c2ccccc2)c(=O)c1C(C[N+](=O)[O-])c1ccc(Cl)cc1 (stereo not given)	UCH37 inh 41, Apaf1 inhib 88 | UCH37 confirm inactive
Cn1c(=O)n(Cc2ccccc2F)c(=O)c2c1nc1n2CCN1Cc1ccco1	none
NC(=S)n1[nH]c(-c2ccccc2)c(N=Nc2ccccc2C(=O)N2CCOCC2)c1=O	UCH37 inh 54 | UCH37 confirm inactive
COc1ccc(N2C(=O)[C@@H]3[C@H](C2=O)[C@H]2c4ccccc4C=CN2[C@@H]3C(C)=O)cc1	UCH37 inh 37 (no result: Apaf1 inhib, UBC13 inh) | UCH37 confirm inactive
O=C(O)CN1C(=O)/C(=C\c2cc(Br)ccc2OCc2ccc(F)cc2)SC1=S	UCH37 inh 27 | UCH37 confirm 69
COc1cc(/C=C(\C#N)c2nc(-c3cc4ccccc4oc3=O)cs2)ccc1O	none
CCOc1ccc(C2/C(=C(\O)c3cccc(OC)c3)C(=O)C(=O)N2c2cc(C)on2)cc1OC (stereo not given)	UCH37 inh 49 | UCH37 confirm inactive
O=C(Oc1cccnc1)c1cccc(Cl)c1	none
CN1CCS/C1=C\C=C1/SC(=S)N(CC(=O)O)C1=O	UCH37 inh 39 (no result: Apaf1 inhib, UBC13 inh) | UCH37 confirm inactive
O=c1c2c3c(sc2ncn1/N=C/c1ccc(Br)o1)CCCC3	none (no result: UCH37 inh)
COc1ccccc1-c1coc2cc(O)cc(O)c2c1=O	UCH37 inh 48 | UCH37 confirm inactive
CCCC[n+]1ccn(C2=C([O-])c3ccccc3C(=O)/C2=N\S(=O)(=O)c2ccccc2)c1	UCH37 inh 41, Apaf1 inhib 59 | UCH37 confirm inactive
O=S(=O)(NCCC1=CCCCC1)c1cccc(S(=O)(=O)N2CCOCC2)c1	UCH37 inh 58 | UCH37 confirm 59
CC(O)CNc1nc2ccccc2n1-c1ncnc2sc3c(c12)CCC3 (stereo not given)	none
CC(=NNC(=O)CSCc1ccc([N+](=O)[O-])cc1)c1ccccc1O	none (no result: MEKK2 mut-MEK5, MEKK3 PB1 HTS, Apaf1 inhib, UBC13 inh, MEKK2wt PB1 HTS)
CCCCn1c(N)c(N(CC)C(=O)c2ccco2)c(=O)[nH]c1=O	none (no result: MEKK2 mut-MEK5, MEKK3 PB1 HTS, MEKK2wt PB1 HTS)
O=C1NC(=S)S/C1=C\C=C\c1ccc([N+](=O)[O-])o1	UCH37 inh 28 (no result: Apaf1 inhib, UBC13 inh) | UCH37 confirm inactive
O=C(O)c1cc(-c2ccc(/C=C3/SC(=S)N(Cc4ccccc4)C3=O)o2)ccc1Cl	UCH37 inh 45 (no result: Apaf1 inhib, UBC13 inh) | UCH37 confirm 60
O=C1CCCC2=C1C(c1ccc3c(c1)OCO3)c1c([nH]n(-c3ccccc3)c1=O)N2 (stereo not given)	UCH37 inh 32 | UCH37 confirm inactive
COc1ccc([C@H]2CC(=O)C=C(c3ccc(-c4ccccc4)c(F)c3)C2)cc1OC	UCH37 inh 41 (no result: MEKK2 mut-MEK5, MEKK3 PB1 HTS, MEKK2wt PB1 HTS) | UCH37 confirm inactive
CN(C)/C=C/C1=C([N+](=O)[O-])C(c2cccc([N+](=O)[O-])c2)NC(=O)N1 (stereo not given)	UCH37 inh 27 | UCH37 confirm inactive
